Calb FLC – affects C. albicans growth with fluconazole; C. albicans CaCi-2 (fluconazole-resistant clinical isolate) + fluconazole, Alamar Blue growth, 48 h; growth inhibition, % (no concentration beside the values); 300,000 tested, 0.57% active; AID 1979;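 active = growth inhibition above about 58% in most replicates, limit read from the data, passing the limit was not always enough; inconclusive = exactly half the replicates above a set limit; inactive = most replicates below a set limit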;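 also: all wells also contain fluconazole at 8 µg/ml as a sub-toxic cotreatment; 0% = median of DMSO wells and 100% = median of geldanamycin control wells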
T cruzi repl – T. cruzi replication inhibition | AID 1885 | 300,000 tested, 1.4% active | T. cruzi beta-gal in NIH3T3, luminescence, 90 h | inhibition, % (test concentration not listed);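 active = mean inhibition across valid replicates above about 55%, limit read from the data; inconclusive = mean below that limit but half or more replicates reach it; inactive = mean below it, under half of replicates reach it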;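 also: signal also drops with host cell toxicity which is not excluded here; 0% = plate median of DMSO wells and 100% = zero luminescence signal; higher percent means less beta-gal luminescence so fewer parasites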
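System: mouse NIH/3T3 fibroblasts infected with β-gal-expressing T. cruzi Tulahuen C4 / Input: NIH/3T3 cells, 5,000 per well / Buffer or medium: Low-serum DMEM with 2% FBS / Probe or stimulus: 5000 reporter trypomastigotes per well / Schedule: ≥90 h infection period, 3 h prior cell attachment / Measured by: GalScreen luminescence, 60 min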
CSC inhib – cancer stem cell inhibition; 300,000 tested, 1.1% active; AID 2717; cancer stem cell-like cells viability, luminescence; inhibition, % at 7.5 µM; in the data active = inhibition above about 75%; inconclusive = no clear call, values can overlap the other calls; tested in HMLE shEcad cells
Beta apoptosis – blocks beta cell apoptosis | 300,000 tested, 0.8% active | protection from apoptosis, % (no concentration beside the values) | INS-1E cytokine-induced death, ATP luminescence, 48 h; percent of positive-control rescue, neutral wells zero;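 active = Every replicate reaches about 75%, or at least half do and their mean reaches it too, limit read from the data; inconclusive = At least half of replicates reach the limit but their mean does not; inactive = Under half of replicates reach the limit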;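 also: 0% = cytokine-treated negative control wells and 100% = positive control rescue; higher means more ATP so stronger rescue from cytokine killing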
SKKanGAS inh – inhibitors of SKKanGAS S. pyogenes growth in kanamycin (SK-promoter or general growth effect). BacTiter-Glo, 6 h. inhibition, % at 7.5 µM. 300,000 tested, 1.3% active;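 active = mean replicate score, as percent of positive control median, at least 50; inconclusive = mean below 50 but one replicate at or above 50; inactive = mean and every replicate below 50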;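 also: strain carries kanamycin resistance gene driven by streptokinase promoter and grows in 40 µg/ml kanamycin; loss of luminescence reflects streptokinase promoter inhibition or plain growth inhibition; 0% = median of DMSO wells and 100% = positive control at its reference dose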
Mdm2-MdmX inh – disrupts the human Mdm2-MdmX interaction | AID 485346 | inhibition, % at 8 µM | SaOS-2 split-luciferase Mdm2/MdmX complementation, luminescence | 330,000 tested, 3% active;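 active = inhibition of at least 50% at 8 µM in the primary screen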
Mdm2 MdmX conf – confirmation of human Mdm2/MdmX interaction inhibitors. inhibition, % at 8 µM. AID 489028. 10,000 tested, 55% active. shares compounds with Mdm2-MdmX inh. Mdm2-MdmX binding, luminescent assay; in the data active = inhibition above about 40%
Full FLuc ctr – inhibits full-length luciferase, flagging false Mdm2/MdmX hits | shares compounds with Mdm2-MdmX inh | SaOS-2 full-length luciferase counterscreen, luminescence | inhibition, % at 8 µM | 6,200 tested, 77% active | AID 504607;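 active = mean inhibition at 8 µM reaching about 37%, which flags the compound as non-specific, limit read from the data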;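 also: p53-null SaOS-2 cells with luciferase driven by a doxycycline-inducible promoter; compound on cells about two nights before reading with doxycycline added after day one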
* hit, by the source's call; u = inconclusive; x = no result given; + = active, no number. In the library only some 5.7% were active in any assay of this set; here they are far more common.

SMILES	Calb FLC	T cruzi repl	CSC inhib	Beta apoptosis	SKKanGAS inh	Mdm2-MdmX inh	Mdm2 MdmX conf	Full FLuc ctr
Cc1nc(SCC(=O)Nc2ccc(S(=O)(=O)N3CCOCC3)cc2)c2c(C)c(C)sc2n1	x	x	21	11	x	82*	44*	29
O=C(/C=C\c1cn(-c2ccccc2)nc1-c1ccccc1)Nc1nccs1	4	8	11	48	5	84*	81*	29
COc1cccc(NC(=O)c2nc(S(C)(=O)=O)ncc2Cl)c1	1	1	113*	2	4	96*	83*	60*
COc1cc(/C=C/C(=O)N2CCC=CC2=O)cc(OC)c1OC	x	x	36	8	x	100*	63*	27
Cc1cccc(NC(=S)NNC(=O)c2ccc(O)cc2O)c1C	3	3	-14	-3	3	-6	x	x
CN(CC(=O)Nc1ccccc1Cl)C(=O)C1CSC2(C)CCC(=O)N12 (configuration not stated)	x	x	-19	-8	x	-18	x	x
CCOC(=O)c1ccccc1NC(=O)COC(=O)CCNS(=O)(=O)c1cccs1	x	x	x	x	x	6	x	x
O=C1C(Cl)=C(N2CCCCC2)C(=O)C(Cl)=C1c1cnc(N2CCCCC2)s1	22	3	x	x	42	31	x	x
O=C(COC(=O)CNS(=O)(=O)c1ccc(Br)cc1Cl)NCCc1ccccc1	6	-9	-4	-4	-16	-22	x	x
Cn1nnnc1SCSc1nnnn1C	-17	-16	-1	-3	-3	2	x	x
CN1C(=O)/C(=C/c2ccccc2F)Sc2ccc(C(=O)NCC3CCCO3)cc21 (configuration not stated)	-2	-19	-3	x	u	16	x	x
Cc1ccc(C(=O)NC(=S)NCc2ccccc2)cc1Br	-1	0	x	x	-8	24	x	x
CC(CNC(=O)c1ccccc1[N+](=O)[O-])NC(=O)c1ccccc1[N+](=O)[O-] (configuration not stated)	0	-20	-9	-2	3	13	x	x
COCCN(C(=O)Cc1cccs1)C(C(=O)NCc1ccc(OC)cc1)c1ccc(OC)cc1 (configuration not stated)	-19	23	x	x	-2	-4	x	x
COc1ccc(CC(C)N2CCN(Cc3ccccc3)CC2)cc1OC (configuration not stated)	-9	6	-3	1	-8	5	x	x
CCCn1c(N)c(N2CCCCC2)c(=O)n(CC(=O)Nc2cccc(S(=O)(=O)N(C)C)c2)c1=O	x	x	-22	-1	x	27	x	x
CCOC(=O)c1cnc(SCC(=O)Nc2cc(C(F)(F)F)ccc2N2CCOCC2)nc1N	18	7	0	4	6	55*	-4	x
COc1ccc(S(=O)(=O)Nc2ccccc2C)cc1C(=O)N1CCOCC1	0	-8	-1	x	1	-14	x	x
CC(=O)CSc1ccc(-c2nc3cc(C)c(C)cc3[nH]2)cn1	23	14	16	6	-4	68*	67*	66*
Cc1ccc(C(=O)c2cc([N+](=O)[O-])ccc2N2CCOCC2)cc1C	1	-51	67	-4	0	51*	61*	60*
COc1cc(C(=O)N/C(=C\c2cn(C)c3ccccc23)C(=O)NCCCn2ccnc2)cc(OC)c1OC	34	-19	-4	0	-2	-9	x	x
CN(c1ccccc1)S(=O)(=O)c1ccc(NC(=O)c2ccccc2)cc1	2	18	2	6	-7	25	x	x
Cc1ccc(NS(=O)(=O)c2cc([N+](=O)[O-])ccc2N/N=C/c2sc(N3CCOCC3)nc2-c2ccccc2)c(C)c1	5	7	8	75*	9	86*	22	x
CCOc1cc(/C=N/NC(=O)Cc2ccc(C(F)(F)F)cc2[N+](=O)[O-])c(Br)cc1OC	-16	3	34	17	4	77*	55*	31
O=C(Nc1cccc(/C=C/c2ccccn2)c1)c1ccc(-n2cncn2)c([N+](=O)[O-])c1	6	38	28	x	8	62*	38	x
SMILES	Calb FLC	T cruzi repl	CSC inhib	Beta apoptosis	SKKanGAS inh	Mdm2-MdmX inh	Mdm2 MdmX conf	Full FLuc ctr
C[C@H](CO)N1C[C@H](C)[C@@H](CN(C)C(=O)Nc2ccc(C(F)(F)F)cc2)Oc2ccc(NC(=O)Nc3ccc(C(F)(F)F)cc3)cc2C1=O	x	x	x	-25	x	65*	-21	x
O=c1ccc2ccc(Oc3ccc([N+](=O)[O-])cc3[N+](=O)[O-])cc2o1	15	-2	59	1	2	58*	60*	72*
CC1CCc2nc(NC(=O)C3COc4ccccc4O3)sc2C1 (configuration not stated)	2	17	18	11	-4	52*	77*	+
Oc1ccc(NC(=S)N=Nc2c(O)[nH]c3ccc(Br)cc23)cc1	-4	-48	x	x	31	70*	74*	42*
COc1cc([C@@H]2c3cc4c(cc3[C@@H](O)[C@@H](CO)[C@@H]2CO)OCO4)cc(OC)c1O[Si](C)(C)C(C)(C)C	25	27	58	-7	16	53*	4	x
O=c1c2cccc3c2c(nn1CN1CCOCC1)-c1ccccc1-3	15	1	7	4	9	43	x	x
COc1ccc(CNC(=O)CSc2nc3ccccc3n2C(C)=O)cc1	1	-4	-1	-6	-7	-5	x	x
COc1ccc(C2Nc3ccc4ccccc4c3-c3c2c(=O)oc2ccccc32)cc1 (configuration not stated)	7	66*	49	14	-8	79*	21	x
CN(C)S(=O)(=O)c1ccc(N2CCCC2)c(C(=O)Nc2nc(-c3ccc(F)cc3)cs2)c1	-21	14	-4	-1	-2	38	x	x
CC1(c2ccccc2)CC(C)(C)N(C(=O)C2CCCO2)c2ccccc21 (configuration not stated)	-5	10	15	-27	-6	14	x	x
COC(=O)N1C(=O)[C@](c2ccc(Cl)cc2)(C(C)C)N1C(=O)OC	-18	-13	25	0	16	56*	40	51*
CC(=O)c1c(O)c2ccccc2n(C)c1=O	-24	-15	x	2	18	24	x	x
CCOc1ccc(N(CC(=O)Nc2ccccc2C)S(=O)(=O)c2c(C)noc2C)cc1	1	-29	65	x	2	56*	57*	57*
CC(=O)Nc1ccc(N2CCOCC2)c(Cl)c1	1	-8	x	-2	-4	3	x	x
COc1cc(OC)cc(-c2nnc(SCC(=O)N3c4ccccc4Sc4ccccc43)o2)c1	-3	3	20	2	5	54*	12	x
CCC(C)(C)C(=O)O[C@H]1C[C@@H](C)C=C2C=C[C@H](C)[C@H](CC[C@@H]3C[C@@H](O)CC(=O)O3)[C@H]21	x	0	29	21	0	55*	22	x
O=C1N[C@H]2CC=C[C@H]2Nc2ccccc21	x	x	x	x	x	9	x	x
Cc1nn(-c2ccc([N+](=O)[O-])cc2)c2c1C(c1cccc(Br)c1)N1C(=N2)C(=O)Nc2ccccc21 (configuration not stated)	11	82*	9	x	7	60*	26	x
COCCN(C(=O)COC(=O)/C=C/c1ccc(OC)c(OC)c1)c1c(N)n(Cc2ccccc2)c(=O)[nH]c1=O	10	-9	x	3	-4	-9	x	x
